Test results reported in ChEMBL document CHEMBL3797175, “Discovery of 6-(difluoro(6-(4-fluorophenyl)-[1,2,4]triazolo[4,3-b][1,2,4]triazin-3-yl)methyl)quinoline as a highly potent and selective c-Met inhibitor” (Eur J Med Chem, 2016).

Columns and labels:
[1] = target: Hepatocyte growth factor receptor (Homo sapiens, UniProt P08581); test: Inhibition of recombinant c-Met (unknown origin) using poly (Glu, Tyr) 4:1 as substrate incubated for 60 mins by ELISA
[2] = Cmax in Sprague-Dawley rat at 10 mg/kg, po administered as single dose; format: ADME, organism-based; design: dose 10 mg/kg, route oral; conditions: in vivo
Method in brief: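 Male Sprague Dawley rats (n=3), single dose. iv 2 mg/kg in 1% DMA/9% Cremophor/90% saline. po 10 mg/kg in 0.5% CMC-Na. Where iv was 10 mg/kg: 10% DMSO/10% Tween 80/80% (40% PEG40); po in that case in 10% DMSO/5% Tween 80/85% saline.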

[3] = target: Macrophage-stimulating protein receptor (Homo sapiens) (UniProt Q04912); test: Inhibition of recombinant RON (unknown origin) using poly (Glu, Tyr) 4:1 as substrate at 1000 nM incubated for 60 mins by ELISA relative to control
Method in brief: (§1)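 Recombinant tyrosine kinases assayed on wells precoated with poly(Glu,Tyr)4:1 (20 µg/mL). ATP 10 µmol/L in HEPES pH 7.4 buffer with MgCl2, MnCl2, Na3VO4 and DTT; compound in 1% DMSO, 1% DMSO as control. Reaction 60 min at 37 °C. Phosphotyrosine detected with PY99 and HRP anti-mouse, o-phenylenediamine, A490. Inhibition % relative to control; two experiments.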

[4] = target: Platelet-derived growth factor receptor beta (Homo sapiens) (UniProt P09619); test: Inhibition of recombinant PDGFRbeta (unknown origin) using poly (Glu, Tyr) 4:1 as substrate at 1000 nM incubated for 60 mins by ELISA relative to control; method in brief: as §1
[5] = target: Receptor tyrosine-protein kinase erbB-4 (Homo sapiens) (UniProt Q15303); test: Inhibition of recombinant ERBB4 (unknown origin) using poly (Glu, Tyr) 4:1 as substrate at 1000 nM incubated for 60 mins by ELISA relative to control; method in brief: as §1
[6] = Selectivity ratio of IC50 for human AGS cells to IC50 for mouse BAF3 cells expressing TPR-MET; format: ADME, cell-based
Method in brief: (§2)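 Both IC50s in each ratio come from one proliferation assay. Cells were seeded and exposed the next day to a range of concentrations for 72 h, then read by SRB or MTT. IC50s were fitted by four-parameter concentration–response, with each concentration at least in triplicate and at least 2 experiments. BaF3/TPR-Met is murine pre-B BaF3 transfected with TPR-MET and puromycin-selected.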

[7] = Selectivity ratio of IC50 for human SNU16 cells to IC50 for human EBC1 cells; format: ADME, cell-based; conditions: snu-16
[8] = target: Vascular endothelial growth factor receptor 2 (Homo sapiens) (UniProt P35968); test: Inhibition of recombinant KDR (unknown origin) using poly (Glu, Tyr) 4:1 as substrate at 1000 nM incubated for 60 mins by ELISA relative to control; method in brief: as §1
[9] = target: Vascular endothelial growth factor receptor 1 (Homo sapiens) (UniProt P17948); test: Inhibition of recombinant FLT1 (unknown origin) using poly (Glu, Tyr) 4:1 as substrate at 1000 nM incubated for 60 mins by ELISA relative to control; method in brief: as §1
[10] = target: Tyrosine-protein kinase receptor TYRO3 (Homo sapiens, UniProt Q06418); test: Inhibition of recombinant TYRO3 (unknown origin) using poly (Glu, Tyr) 4:1 as substrate incubated for 60 mins by ELISA
[11] = target: Tyrosine-protein kinase Mer (Homo sapiens, UniProt Q12866); test: Inhibition of recombinant c-Mer (unknown origin) using poly (Glu, Tyr) 4:1 as substrate incubated for 60 mins by ELISA
[12] = Antiproliferative activity against human Bel7404 cells after 72 hrs by SRB or MTT assay; format: functional, cell-based; conditions: BEL-7404, 72 h
Method in brief: (§3)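 Cells seeded, exposed next day to a range of concentrations for 72 h. Growth read by sulforhodamine B or MTT. IC50 from four-parameter concentration-response fit. Each concentration tested at least in triplicate, with at least 2 experiments.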

[13] = Antiproliferative activity against human SMMC7721 cells after 72 hrs by SRB or MTT assay; format: functional, cell-based; conditions: SMMC-7721, 72 h; method in brief: as §3
MDA-MB-231 = test: Antiproliferative activity against human MDA-MB-231 cells after 72 hrs by SRB or MTT assay; format: functional, cell-based; conditions: MDA-MB-231, 72 h; method in brief: as §3
[14] = target: Hepatocyte growth factor receptor (Canis lupus familiaris) (UniProt Q75ZY9); test: Inhibition of c-Met in MDCK cells assessed as inhibition of HGF-induced cell scattering after 24 hrs by crystal violet staining based microscopic analysis
Method in brief: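 MDCK cells, 1.5×10^3 per well, grown overnight, then given increasing compound concentrations plus HGF (100 ng/mL). Incubated 24 h at 37 °C, 5% CO2. Fixed in 4% paraformaldehyde 15 min, stained with 0.2% crystal violet and imaged by microscopy. Three independent experiments.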

[15] = Antitumor activity against human EBC1 cells xenografted in athymic nude mouse assessed as tumor growth inhibition at 6.25 mg/kg, po bid for 21 days measured twice a week during compound dosing relative to control; format: functional; conditions: EBC-1, po, 504 h, read-out: TGI
Method in brief: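 Nude mice bearing s.c. tumours. Cells were first grown s.c. to 700–800 mm³, then 1.5 mm³ fragments were transplanted s.c. into the right flank. Mice were randomised at 100–200 mm³ (n=6 treated, n=12 vehicle) and dosed orally twice daily for 21 days. Caliper measurement twice weekly; TV = length×width²/2. TGI taken on the final day versus vehicle; Student's t test.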

[16] = Selectivity ratio of IC50 for human U87MG cells to IC50 for human EBC1 cells; format: ADME, cell-based; conditions: u-87mg atcc
[17] = Selectivity ratio of IC50 for human NCI-H292 cells to IC50 for human EBC1 cells; format: ADME, cell-based; method in brief: as §2
[18] = Selectivity ratio of IC50 for human NCI-H460 cells to IC50 for mouse BAF3 cells expressing TPR-MET; format: ADME, cell-based; method in brief: as §2
[19] = Selectivity ratio of IC50 for human NCI-H226 cells to IC50 for human EBC1 cells; format: ADME, cell-based; method in brief: as §2
[20] = Selectivity ratio of IC50 for human NCI-H661 cells to IC50 for mouse BAF3 cells expressing TPR-MET; format: ADME, cell-based; method in brief: as §2
[21] = Selectivity ratio of IC50 for human Calu3 cells to IC50 for mouse BAF3 cells expressing TPR-MET; format: ADME, cell-based; method in brief: as §2
[22] = Selectivity ratio of IC50 for human SGC7901 cells to IC50 for human MKN45 cells; format: ADME, cell-based; conditions: sgc-7901
Method in brief: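 Each cell line was seeded in 96-well plates, then exposed the next day to a range of compound concentrations for 72 h. Growth was read by SRB or MTT assay, and IC50 was fitted by a four-parameter concentration-response curve. Each concentration was run at least in triplicate, in at least 2 experiments. BaF3/TPR-Met are murine pre-B BaF3 cells transfected with TPR-MET cDNA and selected in puromycin.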

[23] = Selectivity ratio of IC50 for human BGC823 cells to IC50 for human MKN45 cells; format: ADME, cell-based; conditions: bgc-823; method in brief: as §2
[24] = target: Tyrosine-protein kinase Mer (Homo sapiens) (UniProt Q12866); conditions: 1000 nM
Sequence of Tyrosine-protein kinase Mer (Homo sapiens) (Q12866 whole entry): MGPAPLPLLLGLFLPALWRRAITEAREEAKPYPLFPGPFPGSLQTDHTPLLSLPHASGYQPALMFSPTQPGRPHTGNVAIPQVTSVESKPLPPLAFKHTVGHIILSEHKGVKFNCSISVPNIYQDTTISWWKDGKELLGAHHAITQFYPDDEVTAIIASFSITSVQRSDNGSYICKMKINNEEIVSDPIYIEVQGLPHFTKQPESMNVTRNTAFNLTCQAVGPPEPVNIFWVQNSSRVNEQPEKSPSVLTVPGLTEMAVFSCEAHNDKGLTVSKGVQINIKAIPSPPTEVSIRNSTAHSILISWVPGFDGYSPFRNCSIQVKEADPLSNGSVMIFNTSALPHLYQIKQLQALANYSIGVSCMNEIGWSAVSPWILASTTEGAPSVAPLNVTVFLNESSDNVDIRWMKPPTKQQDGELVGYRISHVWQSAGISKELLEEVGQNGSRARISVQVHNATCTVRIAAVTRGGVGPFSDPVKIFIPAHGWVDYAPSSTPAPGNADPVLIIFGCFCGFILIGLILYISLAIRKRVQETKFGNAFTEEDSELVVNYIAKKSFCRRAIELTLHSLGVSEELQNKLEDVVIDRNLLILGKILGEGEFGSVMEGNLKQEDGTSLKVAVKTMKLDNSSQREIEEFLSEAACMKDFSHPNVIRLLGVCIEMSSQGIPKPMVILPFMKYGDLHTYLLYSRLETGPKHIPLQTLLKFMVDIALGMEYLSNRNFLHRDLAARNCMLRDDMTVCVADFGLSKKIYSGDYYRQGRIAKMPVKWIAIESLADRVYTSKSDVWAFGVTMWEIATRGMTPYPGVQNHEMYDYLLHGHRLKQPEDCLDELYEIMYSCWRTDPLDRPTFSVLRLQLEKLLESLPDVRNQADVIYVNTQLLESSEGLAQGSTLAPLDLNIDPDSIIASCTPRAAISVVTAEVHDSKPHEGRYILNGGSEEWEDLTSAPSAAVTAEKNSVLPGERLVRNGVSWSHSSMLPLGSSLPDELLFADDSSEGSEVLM

Sequence of Hepatocyte growth factor receptor (P08581 whole entry): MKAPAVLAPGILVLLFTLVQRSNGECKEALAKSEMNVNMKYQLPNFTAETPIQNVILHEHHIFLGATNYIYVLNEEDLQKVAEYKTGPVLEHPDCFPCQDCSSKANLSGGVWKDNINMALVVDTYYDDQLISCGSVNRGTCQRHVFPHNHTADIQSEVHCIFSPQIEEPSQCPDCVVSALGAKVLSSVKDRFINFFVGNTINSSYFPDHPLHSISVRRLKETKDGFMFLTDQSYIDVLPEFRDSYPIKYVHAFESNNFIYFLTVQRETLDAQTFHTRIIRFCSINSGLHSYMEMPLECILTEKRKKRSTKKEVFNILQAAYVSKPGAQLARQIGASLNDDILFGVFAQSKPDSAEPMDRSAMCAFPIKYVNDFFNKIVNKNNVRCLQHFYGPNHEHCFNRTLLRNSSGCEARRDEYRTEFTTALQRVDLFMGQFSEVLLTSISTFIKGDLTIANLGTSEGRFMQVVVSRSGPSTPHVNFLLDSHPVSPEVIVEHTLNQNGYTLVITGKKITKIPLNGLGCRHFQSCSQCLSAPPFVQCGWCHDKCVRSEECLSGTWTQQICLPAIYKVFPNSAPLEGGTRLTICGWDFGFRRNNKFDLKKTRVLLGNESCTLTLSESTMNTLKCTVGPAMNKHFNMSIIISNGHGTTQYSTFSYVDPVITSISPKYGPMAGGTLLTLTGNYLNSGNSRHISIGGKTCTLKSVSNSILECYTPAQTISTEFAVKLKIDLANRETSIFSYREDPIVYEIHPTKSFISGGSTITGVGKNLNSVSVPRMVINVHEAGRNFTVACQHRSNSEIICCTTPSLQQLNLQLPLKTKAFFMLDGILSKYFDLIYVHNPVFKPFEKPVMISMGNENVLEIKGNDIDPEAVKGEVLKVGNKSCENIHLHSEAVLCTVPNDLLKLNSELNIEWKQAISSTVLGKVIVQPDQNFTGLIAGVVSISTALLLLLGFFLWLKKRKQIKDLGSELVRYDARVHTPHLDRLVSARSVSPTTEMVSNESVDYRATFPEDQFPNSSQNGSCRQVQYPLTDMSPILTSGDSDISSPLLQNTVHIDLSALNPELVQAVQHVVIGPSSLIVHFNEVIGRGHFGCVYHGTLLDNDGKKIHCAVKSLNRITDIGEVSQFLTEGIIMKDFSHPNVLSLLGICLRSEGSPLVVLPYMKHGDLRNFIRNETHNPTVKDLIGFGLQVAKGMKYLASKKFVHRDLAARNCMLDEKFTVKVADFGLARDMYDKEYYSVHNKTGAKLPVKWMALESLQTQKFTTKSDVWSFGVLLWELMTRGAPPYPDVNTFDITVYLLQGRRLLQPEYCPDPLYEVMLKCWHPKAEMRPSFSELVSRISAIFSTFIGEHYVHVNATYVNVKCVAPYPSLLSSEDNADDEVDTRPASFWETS
Sequence of Platelet-derived growth factor receptor beta (Homo sapiens) (P09619 whole entry): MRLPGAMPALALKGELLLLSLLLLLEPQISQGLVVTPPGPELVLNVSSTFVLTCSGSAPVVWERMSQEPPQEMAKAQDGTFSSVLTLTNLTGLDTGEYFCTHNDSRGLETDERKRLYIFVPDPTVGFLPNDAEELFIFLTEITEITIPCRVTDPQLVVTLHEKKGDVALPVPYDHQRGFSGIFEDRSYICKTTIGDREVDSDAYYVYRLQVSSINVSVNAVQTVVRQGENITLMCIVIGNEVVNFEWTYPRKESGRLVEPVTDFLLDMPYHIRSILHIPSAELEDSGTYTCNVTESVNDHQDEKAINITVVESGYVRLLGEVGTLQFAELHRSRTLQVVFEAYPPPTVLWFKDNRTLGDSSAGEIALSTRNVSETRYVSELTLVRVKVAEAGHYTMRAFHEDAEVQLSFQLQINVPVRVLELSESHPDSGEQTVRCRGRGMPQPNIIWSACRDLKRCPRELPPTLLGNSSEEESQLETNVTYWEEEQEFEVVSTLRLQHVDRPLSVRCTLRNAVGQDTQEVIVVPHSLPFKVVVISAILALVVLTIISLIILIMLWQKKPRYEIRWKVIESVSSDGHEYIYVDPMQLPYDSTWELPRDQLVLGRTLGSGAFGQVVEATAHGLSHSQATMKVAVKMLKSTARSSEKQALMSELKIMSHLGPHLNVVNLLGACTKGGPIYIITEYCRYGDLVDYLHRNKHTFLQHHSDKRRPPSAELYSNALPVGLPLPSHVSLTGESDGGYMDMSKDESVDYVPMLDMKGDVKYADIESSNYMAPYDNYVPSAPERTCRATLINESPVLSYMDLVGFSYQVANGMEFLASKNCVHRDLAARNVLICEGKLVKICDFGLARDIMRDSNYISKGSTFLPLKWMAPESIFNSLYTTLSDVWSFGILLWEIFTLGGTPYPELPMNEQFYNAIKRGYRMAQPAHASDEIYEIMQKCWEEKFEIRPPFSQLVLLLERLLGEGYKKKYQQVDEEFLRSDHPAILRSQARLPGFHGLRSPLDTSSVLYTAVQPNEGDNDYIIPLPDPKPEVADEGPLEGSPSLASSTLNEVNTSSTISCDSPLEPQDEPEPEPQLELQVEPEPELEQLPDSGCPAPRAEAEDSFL
Sequence of Vascular endothelial growth factor receptor 2 (Homo sapiens) (P35968 whole entry): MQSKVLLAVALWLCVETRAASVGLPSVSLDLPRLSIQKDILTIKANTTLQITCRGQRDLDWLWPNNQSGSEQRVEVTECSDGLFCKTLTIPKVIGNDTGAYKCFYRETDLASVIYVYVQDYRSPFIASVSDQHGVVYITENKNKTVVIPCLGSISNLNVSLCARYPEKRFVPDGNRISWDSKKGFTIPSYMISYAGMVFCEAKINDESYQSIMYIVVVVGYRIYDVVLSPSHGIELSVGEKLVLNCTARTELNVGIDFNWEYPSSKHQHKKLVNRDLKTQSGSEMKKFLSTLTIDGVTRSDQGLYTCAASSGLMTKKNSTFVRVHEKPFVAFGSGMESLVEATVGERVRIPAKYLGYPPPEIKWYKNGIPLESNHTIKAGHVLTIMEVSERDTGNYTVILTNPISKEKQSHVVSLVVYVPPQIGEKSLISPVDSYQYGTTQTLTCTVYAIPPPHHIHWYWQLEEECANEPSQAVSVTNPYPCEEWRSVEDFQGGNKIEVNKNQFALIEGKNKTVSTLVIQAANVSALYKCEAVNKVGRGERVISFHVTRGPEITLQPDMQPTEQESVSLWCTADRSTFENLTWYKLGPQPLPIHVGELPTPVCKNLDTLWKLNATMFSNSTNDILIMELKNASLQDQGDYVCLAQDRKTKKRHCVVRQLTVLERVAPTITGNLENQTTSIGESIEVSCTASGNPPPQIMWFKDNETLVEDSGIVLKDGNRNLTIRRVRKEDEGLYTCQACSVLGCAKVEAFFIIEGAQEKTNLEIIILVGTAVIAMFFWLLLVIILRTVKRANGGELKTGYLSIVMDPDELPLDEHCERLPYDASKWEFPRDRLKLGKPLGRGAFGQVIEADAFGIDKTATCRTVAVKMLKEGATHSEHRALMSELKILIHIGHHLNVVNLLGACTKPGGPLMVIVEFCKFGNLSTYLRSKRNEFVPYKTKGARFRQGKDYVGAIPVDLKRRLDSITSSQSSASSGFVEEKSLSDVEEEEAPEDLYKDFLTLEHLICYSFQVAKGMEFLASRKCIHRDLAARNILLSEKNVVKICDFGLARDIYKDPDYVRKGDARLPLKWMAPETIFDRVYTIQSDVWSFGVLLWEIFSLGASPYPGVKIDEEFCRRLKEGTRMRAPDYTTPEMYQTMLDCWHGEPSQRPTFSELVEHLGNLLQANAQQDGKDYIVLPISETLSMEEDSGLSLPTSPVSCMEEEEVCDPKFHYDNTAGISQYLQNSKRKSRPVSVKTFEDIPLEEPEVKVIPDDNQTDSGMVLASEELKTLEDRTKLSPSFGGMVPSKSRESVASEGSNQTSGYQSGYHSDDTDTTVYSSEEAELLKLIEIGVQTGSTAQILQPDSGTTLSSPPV
Sequence of Tyrosine-protein kinase Mer (Q12866 whole entry): as the sequence (Q12866 whole entry) above

IC50 [1]: 0.24 nM
Cmax [2]: 869 ng/mL
inhibition [3]: 33.9%
inhibition [4]: 19.6%
inhibition [5]: 26.8%
inhibition [8]: 15.3%
inhibition [9]: 11.5%
IC50 [10]: > 1000 nM
IC50 [11]: > 1000 nM
IC50 (MDA-MB-231): > 10000 nM
inhibition [14]: Dose-dependent effect
inhibition [24]: 13.5%
SMILES: Fc1ccc(-c2cnc3nnc(C(F)(F)c4ccc5ncccc5c4)n3n2)cc1
Ratio IC50 [6]: 10000
Ratio IC50 [7]: 10000
IC50 [12]: > 10000 nM
IC50 [13]: > 10000 nM
inhibition in vivo at 6.25 mg/kg [15]: 56.9%
Ratio IC50 [16]: 10000
Ratio IC50 [17]: 10000
Ratio IC50 [18]: 10000
Ratio IC50 [19]: > 10000
Ratio IC50 [20]: > 10000
Ratio IC50 [21]: > 10000
Ratio IC50 [22]: > 10000
Ratio IC50 [23]: > 10000
